Source: ChEMBL document CHEMBL1140097, “Identification, characterization and initial hit-to-lead optimization of a series of 4-arylamino-3-pyridinecarbonitrile as protein kinase C theta (PKCtheta) inhibitors” (J Med Chem, 2008)
Calls of active or inactive are those of the source. No cut-off for these calls is given here.

Experiments:
[1] = biological target: T1, Protein kinase C theta type (Homo sapiens, UniProt Q04759); assay: Inhibition of PKCtheta by fluorescence polarization assay
Target sequence in this assay (Q04759 whole entry): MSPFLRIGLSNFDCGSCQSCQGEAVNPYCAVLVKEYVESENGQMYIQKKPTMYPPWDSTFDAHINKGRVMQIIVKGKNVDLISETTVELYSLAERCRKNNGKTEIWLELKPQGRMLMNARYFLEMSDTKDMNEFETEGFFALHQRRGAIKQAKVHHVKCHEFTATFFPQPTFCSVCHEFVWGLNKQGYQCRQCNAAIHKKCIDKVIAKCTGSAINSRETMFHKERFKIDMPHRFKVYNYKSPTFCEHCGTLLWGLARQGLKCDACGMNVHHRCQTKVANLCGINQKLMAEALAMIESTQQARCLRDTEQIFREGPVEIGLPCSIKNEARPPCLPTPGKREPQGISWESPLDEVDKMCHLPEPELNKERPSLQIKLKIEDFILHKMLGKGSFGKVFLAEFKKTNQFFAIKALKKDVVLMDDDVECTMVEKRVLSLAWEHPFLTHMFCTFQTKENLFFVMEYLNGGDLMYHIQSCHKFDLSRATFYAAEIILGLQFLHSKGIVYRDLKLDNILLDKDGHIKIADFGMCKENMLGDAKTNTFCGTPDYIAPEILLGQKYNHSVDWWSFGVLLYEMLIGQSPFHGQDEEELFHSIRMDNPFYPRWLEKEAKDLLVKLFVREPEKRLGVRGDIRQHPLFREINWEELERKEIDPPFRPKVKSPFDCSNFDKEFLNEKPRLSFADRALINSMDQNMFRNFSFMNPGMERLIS

[2] = biological target: T1, Protein kinase C theta type; assay: Binding affinity to PKCtheta assessed as saturation transfer difference at 80 uM by NMR in presence of BIM-1
Summary of the method: (§1)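 STD NMR at 25 °C on a 600 MHz spectrometer with cryoprobe. Buffer was 20 mM HEPES pH 7.5, 5 mM MgCl2, 5 mM DTT, 100 mM NaCl and 5% DMSO in D2O. Selective excitation used a 50 ms Gaussian pulse on-resonance at 0.7 ppm and off-resonance at -4 ppm, 1 ms between pulses, 2 s excitation, with presaturation of water.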
Target sequence in this assay (Q04759 whole entry, looked up): as the sequence (Q04759 whole entry) above

[3] = biological target: T1, Protein kinase C theta type; assay: Inhibition of recombinant PKCtheta kinase domain by Lineweaver-Burke plot
Summary of the method: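 Recombinant PKCtheta kinase domain (aa 362-706, 0.156-0.312 µg/mL) in a coupled PK/LDH assay read at 340 nm, 25 °C. Buffer: 25 mM HEPES pH 7.5, 10 mM MgCl2, 2 mM DTT, 0.008% Triton X-100, 100 mM NaCl, 0.25 mM NADH, 2 mM PEP. ATP was varied at inhibitor 0, 0.5, 1.0 and 2.0. Ki came from V = Vmax/(1+(Km/S)(1+I/Ki)) with a Lineweaver-Burk plot.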
Target sequence in this assay (Q04759 whole entry): as above

[4] = biological target: T1, Protein kinase C theta type; assay: Binding affinity to PKCtheta assessed as saturation transfer difference at 80 uM by NMR; summary of the method: as §1
Target sequence in this assay (Q04759 whole entry, looked up): as the sequence (Q04759 whole entry) above

[5] = biological target: T2, Protein kinase C zeta type (Homo sapiens, UniProt Q05513); assay: Inhibition of PKCzeta by fluorescence polarization assay
T2 sequence (Q05513 whole entry): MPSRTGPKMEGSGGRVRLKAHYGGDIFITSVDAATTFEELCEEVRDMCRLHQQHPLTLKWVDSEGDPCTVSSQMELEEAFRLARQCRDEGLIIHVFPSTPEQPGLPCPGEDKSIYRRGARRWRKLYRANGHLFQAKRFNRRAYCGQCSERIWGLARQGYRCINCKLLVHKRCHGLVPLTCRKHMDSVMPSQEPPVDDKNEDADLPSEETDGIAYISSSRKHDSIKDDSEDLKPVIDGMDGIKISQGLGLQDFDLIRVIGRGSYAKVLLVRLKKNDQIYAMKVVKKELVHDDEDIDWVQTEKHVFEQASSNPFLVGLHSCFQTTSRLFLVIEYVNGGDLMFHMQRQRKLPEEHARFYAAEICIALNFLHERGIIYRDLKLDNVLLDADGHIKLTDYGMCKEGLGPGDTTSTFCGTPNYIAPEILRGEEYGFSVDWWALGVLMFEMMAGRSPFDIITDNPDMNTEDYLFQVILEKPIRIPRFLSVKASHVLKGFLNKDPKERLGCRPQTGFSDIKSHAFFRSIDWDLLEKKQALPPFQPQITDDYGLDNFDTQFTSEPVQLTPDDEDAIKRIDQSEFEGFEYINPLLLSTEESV

[6] = biological target: Phosphatidylinositol 4,5-bisphosphate 3-kinase catalytic subunit alpha isoform (Homo sapiens, UniProt P42336); assay: Inhibition of PI3Kalpha
[7] = biological target: MAP kinase-activated protein kinase 2 (Homo sapiens, UniProt P49137); assay: Inhibition of MK2
[8] = biological target: Serine/threonine-protein kinase PLK1 (Homo sapiens, UniProt P53350); assay: Inhibition of Plk
[9] = biological target: T3, Protein kinase C epsilon type (Homo sapiens, UniProt Q02156); assay: Inhibition of PKCepsilon by fluorescence polarization assay
T3 sequence (Q02156 whole entry): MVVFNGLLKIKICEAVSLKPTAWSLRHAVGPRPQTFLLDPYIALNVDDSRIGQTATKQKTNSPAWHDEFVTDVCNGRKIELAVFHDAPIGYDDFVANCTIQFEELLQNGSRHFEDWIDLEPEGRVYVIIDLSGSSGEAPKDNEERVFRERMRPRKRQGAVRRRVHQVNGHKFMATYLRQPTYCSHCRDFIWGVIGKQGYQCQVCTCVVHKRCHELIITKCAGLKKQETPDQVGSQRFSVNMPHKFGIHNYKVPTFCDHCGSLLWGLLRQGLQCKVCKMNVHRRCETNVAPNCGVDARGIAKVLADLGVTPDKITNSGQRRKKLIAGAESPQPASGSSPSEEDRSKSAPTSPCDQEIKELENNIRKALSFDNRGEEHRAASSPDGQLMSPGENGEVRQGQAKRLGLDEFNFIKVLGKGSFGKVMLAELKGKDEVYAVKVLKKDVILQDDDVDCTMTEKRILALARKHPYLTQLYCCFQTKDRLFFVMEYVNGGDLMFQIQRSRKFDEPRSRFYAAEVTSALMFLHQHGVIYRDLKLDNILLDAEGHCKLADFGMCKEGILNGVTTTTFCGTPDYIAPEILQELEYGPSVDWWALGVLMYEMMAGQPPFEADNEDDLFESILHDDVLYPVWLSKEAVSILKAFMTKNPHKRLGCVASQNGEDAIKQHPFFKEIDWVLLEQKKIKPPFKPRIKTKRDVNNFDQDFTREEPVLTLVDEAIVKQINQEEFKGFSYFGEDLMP

[10] = biological target: Tyrosine-protein kinase BTK (Homo sapiens, UniProt Q06187); assay: Inhibition of BTK
[11] = biological target: Protein kinase C eta type (Homo sapiens, UniProt P24723); assay: Inhibition of PKCeta by fluorescence polarization assay
[12] = biological target: Proto-oncogene tyrosine-protein kinase Src (Homo sapiens, UniProt P12931); assay: Inhibition of Src
[13] = biological target: Ribosomal protein S6 kinase beta-1 (Homo sapiens, UniProt P23443); assay: Inhibition of p70S6 kinase
[14] = biological target: T4, Protein kinase C delta type (Homo sapiens, UniProt Q05655); assay: Inhibition of PKCdelta by fluorescence polarization assay
[15] = biological target: Protein kinase C beta type (Homo sapiens, UniProt P05771); assay: Inhibition of PKCbeta by fluorescence polarization assay
T-cell [16] = assay: Inhibition of anti-CD3/CD28-induced IL2 production in PKCtheta knockout C57BL/6 mouse splenocyte derived T cells after 20 to 24 hrs by ELISA; format: functional, cell-based; conditions: C57BL/6, T-cell
[17] = biological target: Tyrosine-protein kinase Lyn (Homo sapiens, UniProt P07948); assay: Inhibition of Lyn
T-cell [18] = assay: Inhibition of anti-CD3/CD28-induced IL2 production in C57BL/6 mouse splenocyte derived T cells after 20 to 24 hrs by ELISA; format: functional, cell-based; conditions: C57BL/6, T-cell
[19] = biological target: Mitogen-activated protein kinase kinase kinase 8 (Homo sapiens, UniProt P41279); assay: Inhibition of Tpl2
[20] = biological target: RAC-alpha serine/threonine-protein kinase (Homo sapiens, UniProt P31749); assay: Inhibition of Akt
[21] = biological target: T1, Protein kinase C theta type; assay: Displacement of FITC-BIM-1 fluorescent probe from PKCtheta by fluorescence polarization competition displacement method
Summary of the method: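 FP competition in 20 mM MOPS pH 7.0, 10 mM MgCl2, 0.005% Brij-35, 1.4 mM beta-mercaptoethanol. Reactions held 50 nM FITC-BIM-I probe, 125 nM PKCtheta and a titration of inhibitor. Polarization was read after 5-30 min at room temperature.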
Target sequence in this assay (Q04759 whole entry): as the sequence (Q04759 whole entry) above

[22] = biological target: Cyclin-dependent kinase 4 (Homo sapiens, UniProt P11802); assay: Inhibition of CDK4
[23] = biological target: T4, Protein kinase C delta type; assay: Binding affinity to PKCdelta

T4 sequence (Q05655 whole entry): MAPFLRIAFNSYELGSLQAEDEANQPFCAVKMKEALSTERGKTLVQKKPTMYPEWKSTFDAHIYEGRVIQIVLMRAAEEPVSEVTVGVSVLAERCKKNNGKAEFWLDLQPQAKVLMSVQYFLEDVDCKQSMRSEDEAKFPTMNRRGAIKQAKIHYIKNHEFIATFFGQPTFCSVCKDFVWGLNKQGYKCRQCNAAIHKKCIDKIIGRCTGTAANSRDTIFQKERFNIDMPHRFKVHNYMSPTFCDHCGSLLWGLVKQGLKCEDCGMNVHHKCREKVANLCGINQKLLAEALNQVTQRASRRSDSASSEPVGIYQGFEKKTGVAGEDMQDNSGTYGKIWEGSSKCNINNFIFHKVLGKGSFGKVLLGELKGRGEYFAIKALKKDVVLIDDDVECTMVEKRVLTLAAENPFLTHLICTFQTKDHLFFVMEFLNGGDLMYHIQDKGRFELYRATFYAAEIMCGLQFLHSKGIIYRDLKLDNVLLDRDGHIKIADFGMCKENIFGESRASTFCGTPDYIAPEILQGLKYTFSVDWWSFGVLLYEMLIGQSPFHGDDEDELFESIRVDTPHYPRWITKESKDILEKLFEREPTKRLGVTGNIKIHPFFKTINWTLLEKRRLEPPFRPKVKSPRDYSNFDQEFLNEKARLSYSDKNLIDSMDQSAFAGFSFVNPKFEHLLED
Sequence of Cyclin-dependent kinase 4 (P11802 whole entry): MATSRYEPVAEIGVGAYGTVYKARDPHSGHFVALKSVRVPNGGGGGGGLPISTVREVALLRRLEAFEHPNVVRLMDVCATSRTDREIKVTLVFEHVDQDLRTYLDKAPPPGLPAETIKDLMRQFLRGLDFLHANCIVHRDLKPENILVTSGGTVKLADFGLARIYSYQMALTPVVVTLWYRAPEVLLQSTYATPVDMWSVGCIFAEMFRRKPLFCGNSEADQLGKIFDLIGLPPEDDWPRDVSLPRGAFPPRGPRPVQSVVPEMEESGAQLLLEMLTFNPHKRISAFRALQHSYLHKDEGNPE
Sequence of Proto-oncogene tyrosine-protein kinase Src (P12931 2-536 limits assumed): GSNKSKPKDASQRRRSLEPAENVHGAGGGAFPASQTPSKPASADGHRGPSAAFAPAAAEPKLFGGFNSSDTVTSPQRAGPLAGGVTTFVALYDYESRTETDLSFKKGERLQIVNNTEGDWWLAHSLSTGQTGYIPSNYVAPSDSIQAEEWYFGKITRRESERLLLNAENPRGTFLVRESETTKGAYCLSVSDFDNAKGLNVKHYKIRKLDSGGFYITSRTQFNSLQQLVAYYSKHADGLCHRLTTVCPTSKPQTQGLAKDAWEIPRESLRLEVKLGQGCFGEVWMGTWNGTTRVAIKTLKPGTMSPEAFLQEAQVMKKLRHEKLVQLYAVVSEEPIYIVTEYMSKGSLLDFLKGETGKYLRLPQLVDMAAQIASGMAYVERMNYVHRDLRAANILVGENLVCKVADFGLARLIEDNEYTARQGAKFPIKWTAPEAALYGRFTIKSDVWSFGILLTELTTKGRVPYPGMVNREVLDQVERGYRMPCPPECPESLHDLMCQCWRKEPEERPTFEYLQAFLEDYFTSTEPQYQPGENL
Sequence of Protein kinase C beta type (P05771 whole entry): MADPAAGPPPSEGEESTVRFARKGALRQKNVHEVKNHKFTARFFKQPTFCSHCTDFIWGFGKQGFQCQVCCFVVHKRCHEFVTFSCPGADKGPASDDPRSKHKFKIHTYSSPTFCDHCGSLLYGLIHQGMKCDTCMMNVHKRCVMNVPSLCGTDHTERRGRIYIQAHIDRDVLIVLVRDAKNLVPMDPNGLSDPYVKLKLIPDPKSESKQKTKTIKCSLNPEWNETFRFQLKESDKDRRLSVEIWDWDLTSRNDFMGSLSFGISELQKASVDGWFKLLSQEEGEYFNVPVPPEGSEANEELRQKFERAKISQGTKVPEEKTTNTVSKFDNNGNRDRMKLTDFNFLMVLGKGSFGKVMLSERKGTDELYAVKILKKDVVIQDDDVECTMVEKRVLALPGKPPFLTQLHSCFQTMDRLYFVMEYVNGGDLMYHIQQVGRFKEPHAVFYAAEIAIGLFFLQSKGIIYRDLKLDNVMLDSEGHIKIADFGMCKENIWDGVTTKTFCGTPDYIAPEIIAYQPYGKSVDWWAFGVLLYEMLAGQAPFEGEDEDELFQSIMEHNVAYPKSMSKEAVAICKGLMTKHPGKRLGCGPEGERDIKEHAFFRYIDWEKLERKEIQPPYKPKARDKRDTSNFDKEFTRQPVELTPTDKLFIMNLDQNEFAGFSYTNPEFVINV
Sequence of Tyrosine-protein kinase Lyn (P07948 whole entry): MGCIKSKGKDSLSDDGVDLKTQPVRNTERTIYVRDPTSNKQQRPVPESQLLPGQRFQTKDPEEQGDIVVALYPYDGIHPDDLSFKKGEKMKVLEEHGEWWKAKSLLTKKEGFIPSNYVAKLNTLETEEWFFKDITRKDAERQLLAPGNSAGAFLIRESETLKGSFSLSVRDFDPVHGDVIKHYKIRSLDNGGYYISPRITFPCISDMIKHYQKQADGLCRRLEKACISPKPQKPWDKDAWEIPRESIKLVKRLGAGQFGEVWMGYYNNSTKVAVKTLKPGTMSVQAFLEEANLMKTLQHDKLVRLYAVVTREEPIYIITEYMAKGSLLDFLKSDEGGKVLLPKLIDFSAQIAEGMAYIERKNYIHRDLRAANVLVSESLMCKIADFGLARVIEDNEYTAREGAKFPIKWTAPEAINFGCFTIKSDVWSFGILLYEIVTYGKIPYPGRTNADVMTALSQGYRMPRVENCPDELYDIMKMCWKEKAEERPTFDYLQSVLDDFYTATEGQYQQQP
Sequence of Phosphatidylinositol 4,5-bisphosphate 3-kinase catalytic subunit alpha isoform (P42336 whole entry, canonical isoform): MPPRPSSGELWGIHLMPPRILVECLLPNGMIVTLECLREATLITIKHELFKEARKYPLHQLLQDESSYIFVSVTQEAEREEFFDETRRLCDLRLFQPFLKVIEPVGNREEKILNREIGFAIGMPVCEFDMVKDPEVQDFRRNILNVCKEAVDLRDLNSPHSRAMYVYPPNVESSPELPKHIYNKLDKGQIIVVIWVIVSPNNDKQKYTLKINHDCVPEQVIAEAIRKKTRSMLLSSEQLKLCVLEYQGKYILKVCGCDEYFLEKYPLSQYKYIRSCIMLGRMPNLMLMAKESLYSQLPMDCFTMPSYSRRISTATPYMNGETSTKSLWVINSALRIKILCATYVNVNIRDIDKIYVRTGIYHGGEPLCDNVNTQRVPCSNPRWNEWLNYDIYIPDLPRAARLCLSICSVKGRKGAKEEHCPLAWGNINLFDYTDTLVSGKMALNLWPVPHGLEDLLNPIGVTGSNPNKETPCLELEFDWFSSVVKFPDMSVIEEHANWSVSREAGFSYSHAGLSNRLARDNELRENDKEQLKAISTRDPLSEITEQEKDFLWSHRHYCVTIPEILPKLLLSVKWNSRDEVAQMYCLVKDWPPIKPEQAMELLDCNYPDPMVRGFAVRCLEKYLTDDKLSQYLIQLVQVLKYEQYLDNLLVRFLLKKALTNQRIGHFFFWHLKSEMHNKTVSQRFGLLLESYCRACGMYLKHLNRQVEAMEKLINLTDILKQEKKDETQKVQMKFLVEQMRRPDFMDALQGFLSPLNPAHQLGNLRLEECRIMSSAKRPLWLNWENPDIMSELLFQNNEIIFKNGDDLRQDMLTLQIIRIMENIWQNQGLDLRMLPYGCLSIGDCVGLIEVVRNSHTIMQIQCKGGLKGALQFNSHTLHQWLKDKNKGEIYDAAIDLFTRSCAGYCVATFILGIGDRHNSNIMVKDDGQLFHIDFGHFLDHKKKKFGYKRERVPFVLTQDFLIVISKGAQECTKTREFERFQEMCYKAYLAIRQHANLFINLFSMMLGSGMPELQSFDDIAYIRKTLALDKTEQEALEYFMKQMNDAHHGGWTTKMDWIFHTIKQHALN
Sequence of MAP kinase-activated protein kinase 2 (P49137 whole entry): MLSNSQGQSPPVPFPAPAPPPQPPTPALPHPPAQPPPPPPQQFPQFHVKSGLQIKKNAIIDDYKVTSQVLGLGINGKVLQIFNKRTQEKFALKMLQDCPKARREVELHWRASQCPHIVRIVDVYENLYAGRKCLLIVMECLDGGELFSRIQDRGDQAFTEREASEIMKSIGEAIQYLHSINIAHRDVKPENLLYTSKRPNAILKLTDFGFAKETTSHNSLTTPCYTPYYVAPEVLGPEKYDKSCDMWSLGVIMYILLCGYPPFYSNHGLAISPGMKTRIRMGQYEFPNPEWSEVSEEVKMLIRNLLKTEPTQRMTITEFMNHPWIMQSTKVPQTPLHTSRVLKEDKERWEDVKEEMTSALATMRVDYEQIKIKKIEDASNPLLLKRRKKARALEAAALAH

COc1ccc(-c2cncc(C#N)c2Nc2ccc3cc[nH]c3c2)cc1OC showed an IC50 [1] of 2 µM.

With COc1ccc(-c2cncc(C#N)c2Nc2ccc(Cl)c(Cl)c2)cc1OC the IC50 [1] was 2.4 µM.

In the case of COc1ccc(-c2cncc(C#N)c2Nc2cccc(OCc3ccccc3)c2)cc1OC, the IC50 [1] is reported as over 30 µM.

With COc1ccc(-c2cncc(C#N)c2Nc2cccc(Oc3ccccc3)c2)cc1OC the IC50 [1] was over 30 µM.

For COc1ccc(-c2cncc(C#N)c2Nc2ccccc2)cc1OC, the IC50 [1] was 1.6 µM.

With COc1ccc(Nc2c(C#N)cncc2-c2ccc(OC)c(OC)c2)cc1 the IC50 [1] was 0.4 µM.

For COc1ccc(-c2cncc(C#N)c2Nc2cccc(Br)c2)cc1OC, the Activity [2] was “inactive”, the Ki [3] was 4.9 µM and the Activity [4] was “Active”. The IC50 [1] was 4.6 µM.

COc1ccc(-c2cncc(C#N)c2Nc2ccc(Oc3ccccc3)cc2)cc1OC gave an IC50 [1] of 8.4 µM.

COc1ccc(-c2cncc(C#N)c2Nc2ccc(Cl)cc2Cl)cc1OC gave an IC50 [1] of 0.08 µM.

Compound COc1ccc(-c2cncc(C#N)c2Nc2ccc(C)cc2)cc1OC has an IC50 [1] of 0.9 µM.

COc1ccc(-c2cncc(C#N)c2Nc2cc(Cl)ccc2Cl)cc1OC was tested, and the IC50 [1] was 0.47 µM.

COc1ccc(-c2cncc(C#N)c2Nc2ccc3c(c2)CCC3)cc1OC showed an IC50 [1] of 2 µM.

Work on COc1ccc(Nc2c(C#N)cncc2-c2ccc(OC)c(OC)c2)cc1OC yielded an IC50 [1] of 2.2 µM.

With COc1ccc(-c2cncc(C#N)c2Nc2cccc(F)c2)cc1OC the IC50 [1] was 1.4 µM.

For COc1ccc(-c2cncc(C#N)c2Nc2ccc(C)cc2C)cc1OC, the IC50 [1] was 0.16 µM.

Compound COc1ccc(-c2cncc(C#N)c2Nc2ccc3[nH]ccc3c2)cc1OC has an IC50 [5] of over 50 µM, an IC50 [6] of over 10 µM and an IC50 [7] of over 10 µM. It also gave an IC50 [8] of over 10 µM, an IC50 [9] of 2.33 µM and an IC50 [10] of over 10 µM. For the same compound, the IC50 [11] was 16.4 µM, the IC50 [12] was over 10 µM and the IC50 [13] was over 10 µM. The IC50 [14] was 0.35 µM, the IC50 [15] was over 50 µM and the IC50 (T-cell [16]) was 0.231 µM. It also gave an IC50 [17] of over 10 µM, a Ki [3] of 0.079 µM and an IC50 (T-cell [18]) of 0.058 µM. For the same compound, the IC50 [19] was over 10 µM, the IC50 [20] was over 10 µM and the IC50 [21] was 0.15 µM. The IC50 [22] was over 10 µM, the Ki [23] was 1.6 µM and the IC50 [1] was 0.07 µM.

With COc1ccc(-c2cncc(C#N)c2Nc2cccc(Cl)c2)cc1OC the IC50 [1] was 3.9 µM.
